A selection: hits, their analogues and other compounds. The true share with any hit is near 4.1%.
KCNQ1 pot – potentiators or activators of KCNQ1 channel, primary screen, cell-based, thallium flux, high-throughput | B-score at 10 µM | CHO-K1 KCNQ1, thallium flux FluxOR fluorescence; hits give high values | AID 2648, 2010 | 0.35% of 310,000 active;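 active = fluorescence ratio B-score, a plate-corrected score, at least three library SD, with initial intensity B-score within 5 SD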
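assay system = CHO-K1 cells stably expressing KCNQ1 | medium = assay buffer, equal DMSO in all wells | timing = 37 °C overnight plating, 90-min dark dye load, 20-min compound pretreatment | measured by = kinetic FluxOR thallium fluorescence, 10-s 1-Hz baseline, 110-s post-stimulus read | measure = fluorescence change relative to baseline, converted to B score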
hERG protect – hERG rescue from dofetilide block, primary screen, cell-based, CHO-hERG, FluxOR thallium flux, dofetilide IC70; dofetilide IC70 present; activation (rescue from dofetilide block), less the hit threshold, % at 10 µM; 0.51% of 310,000 active;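 active = activation above the mean of controls blocked by dofetilide plus 5 SD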;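 also: thallium influx through hERG after potassium depolarization seen as dye fluorescence rise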
KCC2 mod – KCC2 cotransporter modulators, thallium flux, primary screen, cell-based, HEK293 KCC2, FluoZin-2 fluorescence, MLSMR; KCC2 cells, thallium flux FluoZin-2 fluorescence; Solute carrier family 12 member 5 (Homo sapiens), Q9H2X9; B-score of Tl+ flux slope (higher = more flux/activation; lower = inhibition) at 10 µM; 2.2% of 190,000 active; AID 1456, 2008;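 active = thallium flux slope and its plate-corrected score both differing from the plate sample mean at a set confidence after two filtering rounds, in either direction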;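 also: slope of fluorescence scaled to starting intensity during 10 to 20 s after thallium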
KCNK9 block – KCNK9 potassium channel inhibitors, primary screen, HEK293 cells, thallium flux; FluxOR thallium flux fluorescence; hits give low values; AID 488922, 2010; 1.2% of 310,000 active; B-score at 10 µM;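 active = ratio B-score over 3 SD below the library mean, with starting fluorescence within 5 SD of its mean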;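 also: negative B-score means less thallium flux so channel inhibition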
KCNQ1 inh – inhibitors of human KCNQ1 channel, primary screen, cell-based, thallium flux, high-throughput. Potassium voltage-gated channel subfamily KQT member 1 (Homo sapiens), P51787. CHO-K1 KCNQ1, FluxOR thallium flux fluorescence; hits give high values. B-score at 10 µM. 1.3% of 310,000 active. AID 2642, 2010;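 active = compounds whose thallium flux B-score, printed positive for inhibition, exceeds three library SD while starting fluorescence stays within three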;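 also: channel opened by potassium depolarization with thallium stimulus after 20 min compound exposure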
KCNK3 inh – human KCNK3 channel inhibitors, primary screen, CHO cells, FluxOR thallium flux, B-score; Potassium channel subfamily K member 3 (Homo sapiens), O14649; FluxOR fluorescence; hits give low values; B-score at 10 µM; 0.84% of 340,000 active; AID 602410, 2012;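 active = B-score under library mean minus 4 SD, starting fluorescence ratio at most library mean plus 5 SD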;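 also: more negative B-score means stronger inhibition of thallium flux through KCNK3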
KCNK9 block conf – KCNK9 potassium channel inhibitors, confirmation, HEK293 cells, thallium flux, duplicate. shares compounds with KCNK9 block. FluxOR thallium flux fluorescence. inhibition, % at 10 µM. 43% of 4,900 active. AID 492992, 2010;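 active = thallium signal inhibited by more than 5 SD of the compound-free buffer control wells, on both duplicate plates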
Kir21 sel – mouse Kir2.1 channel inhibition, confirmation, selectivity assay for KCNK9 modulator project, cell-based, HEK293, thallium flux; shares compounds with KCNK9 block; Kir2.1 cells, FluxOR thallium flux fluorescence; inhibition, % at 10 µM; 4% of 4,900 active; AID 492993, 2010;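 active = thallium signal drop more than 5 SD beyond the mean of the no-compound control wells, seen in both duplicate plates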;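 also: signal is fluorescence rise after thallium addition divided by baseline fluorescence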
Target sequence (P35561 whole entry, looked up): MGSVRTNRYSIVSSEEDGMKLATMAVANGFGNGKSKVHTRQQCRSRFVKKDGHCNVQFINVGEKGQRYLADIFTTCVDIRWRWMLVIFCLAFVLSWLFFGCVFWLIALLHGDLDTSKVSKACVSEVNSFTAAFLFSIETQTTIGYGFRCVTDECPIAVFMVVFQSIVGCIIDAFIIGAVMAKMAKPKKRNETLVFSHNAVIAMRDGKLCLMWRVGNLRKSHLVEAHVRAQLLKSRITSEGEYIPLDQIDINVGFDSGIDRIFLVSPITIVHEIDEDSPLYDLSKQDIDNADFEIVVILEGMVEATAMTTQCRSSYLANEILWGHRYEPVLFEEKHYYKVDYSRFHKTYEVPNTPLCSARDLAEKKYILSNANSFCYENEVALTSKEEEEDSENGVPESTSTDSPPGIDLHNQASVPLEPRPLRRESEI
HEK293 Tl ctr – thallium flux in non-induced HEK293 cells, confirmation, counter-screen for KCNK9 inhibitor project, cell-based, second counter screen, non-induced KCNK9-HEK293; shares compounds with KCNK9 block; FluxOR thallium flux; 40% of 4,900 active; inhibition, % at 10 µM;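 active = thallium signal drop beyond 5 SD of the untreated control mean, on both duplicate plates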
A number is an active result; . = inactive; / = no result shown; ! = not confirmed by another sample.

SMILES	KCNQ1 pot	hERG protect	KCC2 mod	KCNK9 block	KCNQ1 inh	KCNK3 inh	KCNK9 block conf	Kir21 sel	HEK293 Tl ctr
COCCSc1ccccc1C(=O)Nc1ccc(Br)cc1	.	.	.	-13	.	.	44%	.	25%
Cc1ccc(Cl)cc1NC1=C/C(=N\S(=O)(=O)c2cccs2)c2ccccc2C1=O	.	.	.	-8.31	.	-10.1!	26.5%	.	.
Cc1cccc(C)c1NC(=O)CN(C)C(=O)CN1C(=O)NC2(CCCC2)C1=O	.	.	/	.	.	.	/	/	/
COc1cc(OC)cc(C(=O)Nc2nnc(-c3cccnc3)o2)c1	.	.	.	.	.	.	/	/	/
C#CCOc1ccccc1/C=N/NC(=O)c1ccccc1OCc1ccccc1	.	.	/	-9.6	.	.	29.5%	.	41.0%
CCOn1c(=O)c(-c2ccc(C)cc2)[n+]([O-])c2ccccc21	.	.	/	.	.	.	/	/	/
CC1(c2ccc(OC(F)F)cc2)NC(=O)N(CC(=O)Nc2ccc3c(c2)OCO3)C1=O (centres undefined)	13	.	.	-9.8	.	.	.	.	31.0%
CO/N=C(\Cn1ncc(N2CCCC2)c(Cl)c1=O)c1ccc(Cl)cc1	.	.	.	.	.	.	/	/	/
COc1ccc(-n2c(C)cc(/C=C3\SC(=S)NC3=O)c2C)cc1	.	.	.	.	.	.	/	/	/
CCOc1ccc(CCNC(=O)CSc2nnnn2C)cc1OCC	.	.	.	-13.4	.	.	.	.	.
Cc1nn(-c2cccc(Cl)c2)c(Cl)c1/C=N/NC(=O)c1cccs1	.	.	.	-10.5	.	.	60.0%	.	31.0%
Nc1c(C(=O)N/N=C/c2cccnc2)oc2nc(-c3ccccc3)cc(-c3ccco3)c12	.	.	.	-10.8	6	.	.	.	31.0%
CC(=O)c1ccc(OC(C)c2nc3ccccc3s2)cc1 (centres undefined)	.	.	/	.	.	.	/	/	/
O=C(O)c1ccccc1NS(=O)(=O)c1cccc(C(F)(F)F)c1	.	.	.	.	.	.	/	/	/
O=C(NCCc1ccccc1)c1ccc2c(c1)OCCO2	.	.	/	.	.	.	.	.	.
COc1ccc(S(=O)(=O)Nc2cccc3c2O[C@H](CN(C)C(=O)NC2CCCCC2)[C@@H](C)CN([C@H](C)CO)C3=O)cc1	/	/	/	/	/	.	/	/	/
O=C(COc1ccc(C(=S)N2CCCC2)cc1)Nc1ccccc1C(F)(F)F	.	.	/	.	.	.	/	/	/
COC(=O)c1ccccc1NC(=O)C1CCCN(S(=O)(=O)c2ccc(F)cc2)C1 (centres undefined)	.	.	.	.	.	.	.	.	.
CC(C)(C)n1nnnc1C(c1cccs1)N(Cc1ccc(Cl)cc1)CC1CCCO1 (centres undefined)	.	.	.	-16.5	.	.	62.5%	.	42.5%
CC(C)(C)n1nnnc1C(c1ccc(Cl)cc1)N(Cc1cccnc1)Cc1ccco1 (centres undefined)	.	.	.	-14.4	6	-10.1	52.0%	.	39.0%
O=C(/C=C/c1ccc(-c2ccccc2[N+](=O)[O-])o1)c1ccco1	.	.	.	-12	.	.	56%	.	25%
CCCCn1c(N)c(N(C)C(=O)c2ccc(OCC3CCCO3)cc2)c(=O)[nH]c1=O (centres undefined)	/	/	/	/	/	.	/	/	/
O=C(O)CN1C(=O)/C(=C\c2cn(-c3ccccc3)nc2-c2ccccc2)SC1=S	.	.	/	.	.	.	.	.	.
CCOc1ccc2oc(C(=O)N3CC(C)OC(C)C3)c(C)c2c1 (centres undefined)	.	.	/	.	.	.	/	/	/
O=C(OCC(=O)N1CCCc2ccccc21)c1cnc(Cl)c(Cl)c1	.	.	.	.	.	.	.	.	.
SMILES	KCNQ1 pot	hERG protect	KCC2 mod	KCNK9 block	KCNQ1 inh	KCNK3 inh	KCNK9 block conf	Kir21 sel	HEK293 Tl ctr
O=C(c1ccc(Cl)c(S(=O)(=O)N2CCCCC2)c1)N1CCN(Cc2ccccc2)CC1	.	.	/	.	.	.	.	.	.
CC(C)C(=O)Nc1ccc2nn(-c3ccc(F)cc3)nc2c1	.	.	/	.	.	.	.	.	.
CN(NS(=O)(=O)c1ccccc1)c1nc2ccccc2nc1C(F)(F)F	.	.	.	.	.	.	/	/	/
c1ccc(CC2CCN(Cc3nc(-c4ccccc4)no3)CC2)cc1	.	.	.	.	.	.	.	.	.
CCC(=O)N(CCC(c1ccco1)C(C)C)Cc1ccccc1 (centres undefined)	.	.	.	-10.6	.	.	.	.	33.5%
O=C(OCc1ccc(Cl)cc1)c1cccnc1Cl	.	.	.	.	.	.	/	/	/
Nc1ccc(C(=O)N2N=C(c3ccccc3)CC2(O)C(F)(F)F)cc1 (centres undefined)	.	.	/	.	.	.	/	/	/
COc1cc(OCc2ccccc2)c(C(=O)/C=C/c2ccc3c(c2)OCO3)c(OC)c1OC	.	.	/	-8.86	.	.	.	.	35.0%
O=C(O)C(c1ccccc1)N1C(=O)/C(=C\c2ccc(-c3ccccc3Cl)o2)SC1=S (centres undefined)	.	.	/	.	.	.	.	.	.
O=C(CCc1ccccc1)n1nc(-c2ccccc2)nc1NCc1ccco1	.	.	.	-8.35	.	.	.	.	33.0%
Cc1ccc(C#N)c(SCc2cccc(Br)c2)n1	.	.	/	-11.5	.	.	42.0%	.	48.5%
Cc1nccc(-c2ccc(-n3cnc4ccccc43)cc2)n1	.	.	/	.	.	.	.	.	.
C[C@]12C(=O)N(c3ccc(F)cc3)C(=O)N1[C@H]1c3ccccc3OC[C@@H]1[C@H]2c1ccccc1	/	/	/	/	/	.	/	/	/
Cc1ccc(OCc2cc(C(=O)N3CCC(c4ccccc4Cl)C3)no2)cc1C (centres undefined)	.	.	/	.	.	.	.	.	.
Cc1ccc(S(=O)(=O)N2CCOCC2)cc1C(=O)NC1=NCCS1	/	/	/	/	/	.	/	/	/
